{"data": "Measurements gathered from unrelated publications"}
{"Structure (SMILES)": "COc1ccc(NC(=O)N2CCCCN3[C@H](COCCC(=O)O)[C@H](c4ccc(C#Cc5ccccc5)cc4)[C@@H]3C2)cc1", "host": "mouse", "medium": "plasma", "route": "intravenous", "half-life": "2 h"}
{"Structure (SMILES)": "CNCCN(C)c1cc(C#N)cc(CCc2cc(C)cc(N)n2)c1", "host": "male BALB/c mouse", "medium": "plasma", "route": "intravenous", "dose": "2 mg/kg", "half-life": "1.1 h"}
{"Structure (SMILES)": "O=C(Nc1nc(-c2ccc(O)c(O)c2)c(-c2ccccc2)s1)c1ccc(O)c(O)c1", "host": "female nude mouse", "medium": "plasma", "route": "oral", "dose": "800 mg/kg", "half-life": "10 h"}
{"Structure (SMILES)": "COc1cc2c(Nc3ccc(Cl)c(Cl)c3F)ncnc2cc1OC[C@@H]1C[C@@H]2CN(C)C[C@@H]2C1", "host": "FVB mouse", "medium": "plasma", "route": "oral", "dose": "70 mg/kg", "setting": "single dose", "half-life": "14 h"}
{"Structure (SMILES)": "[Cl-].c1csc([I+]c2cccs2)c1", "host": "mouse", "medium": "plasma", "route": "intraperitoneal", "dose": "6 mg/kg", "half-life": "0.08 h"}
{"Structure (SMILES)": "COc1ccc2nccc(N3CCc4c(cc(Cn5ccnc5)cc4-c4cn(C)nc4C(F)(F)F)C3=O)c2c1", "host": "male CD-1 mouse", "medium": "plasma", "route": "intravenous", "dose": "3 mg/kg", "half-life": "0.7 h"}
{"Structure (SMILES)": "O=C(Nc1ccc(Cl)c(Cl)c1)c1ccc(N2CCNCC2)c([N+](=O)[O-])c1", "host": "male mouse", "medium": "plasma", "route": "intravenous", "dose": "3 mg/kg", "half-life": "3.6 h"}
{"Structure (SMILES)": "CC(C)(C)c1ccc(O)c(CN(Cc2cc(C(C)(C)C)ccc2O)C2CCC(NC(N)=O)CC2)c1 (stereo not shown)", "host": "male C57BL/6 mouse", "medium": "brain", "route": "oral", "dose": "10 mg/kg", "setting": "single dose", "half-life": "7.36 h"}
{"Structure (SMILES)": "CC[C@H](C)[C@@H]1NC(=O)[C@@](C)(NC(=O)[C@H](CCCNC(=N)N)NC(=O)[C@H](CC(C)C)NC(=O)[C@@H](NC(=O)[C@H](CCC(N)=O)NC(=O)[C@H](CC(C)C)NC(C)=O)[C@@H](C)O)CCCC=CCCC[C@@](C)(C(=O)N[C@@H](CC(C)C)C(=O)N[C@@H](Cc2ccc3ccccc3c2)C(N)=O)NC(=O)[C@H](CCCNC(=N)N)NC(=O)[C@H](CCC(N)=O)NC1=O", "host": "male BALB/c mouse", "medium": "plasma", "route": "intravenous", "dose": "10 mg/kg", "half-life": "2.17 h"}
{"Structure (SMILES)": "COc1nc(-c2cc(C)c(N[C@@H](C)c3cc(F)cc(F)c3)nn2)ccc1-n1cnc(C)c1", "host": "male CD-1 mouse", "medium": "plasma", "route": "oral", "dose": "5 mg/kg", "setting": "single dose", "half-life": "7.1 h"}
{"Structure (SMILES)": "Cc1noc([C@H](Cc2c[nH]cn2)NC(=O)CN(CCCc2ccccc2)CC(=O)O)n1", "host": "male C57BL/6 mouse", "medium": "plasma", "route": "intraperitoneal", "dose": "30 mg/kg", "half-life": "0.233 h"}
{"Structure (SMILES)": "CN1CCC[C@H](CN2c3ccccc3Sc3ccccc32)C1.O=C(O)CCC(=O)O", "host": "mouse", "medium": "plasma", "route": "oral", "dose": "64 mg/kg", "setting": "single dose", "half-life": "3.36 h"}
{"Structure (SMILES)": "CCc1cc(C(=O)NC)c2nccc(N3CCc4c(cc(Cn5ccnc5)cc4-c4cn(C)nc4C(F)(F)F)C3=O)c2c1", "host": "male CD-1 mouse", "medium": "plasma", "route": "oral", "dose": "150 mg/kg", "half-life": "1.6 h"}
{"Structure (SMILES)": "COc1ccc(NC(=O)N2CCCCN3[C@H](CO)[C@H](c4ccc(C#Cc5ccccc5)cc4)[C@@H]3C2)cc1", "host": "mouse", "medium": "plasma", "route": "intravenous", "half-life": "3 h"}
{"Structure (SMILES)": "COC(=O)CN(CCCc1ccccc1)CC(=O)N[C@@H](Cc1c[nH]cn1)c1nc(C)no1", "host": "male C57BL/6 mouse", "medium": "plasma", "route": "intraperitoneal", "dose": "30 mg/kg", "half-life": "0.1 h"}
{"Structure (SMILES)": "NCC1CCN(c2nc(-c3ccncc3)nc3sc4c(c23)CCCC4)CC1", "host": "female CD-1 mouse", "medium": "plasma", "route": "oral", "dose": "20 mg/kg", "half-life": "7.8 h"}
{"Structure (SMILES)": "Nc1ccc(-c2ccncc2)cc1NC(=O)N1CCCC1", "host": "male C57BL/6 mouse", "medium": "brain", "route": "intraperitoneal", "dose": "10 mg/kg", "half-life": "0.462 h"}
{"Structure (SMILES)": "Cc1cc(Nc2ccc(S(F)(F)(F)(F)F)cc2)n2ncnc2n1", "host": "male Swiss mouse", "medium": "plasma", "route": "oral", "dose": "100 mg/kg", "setting": "single dose", "half-life": "14 h"}
{"Structure (SMILES)": "CCc1cc(OC)c2nccc(N3CCc4c(cc(Cn5ccnc5)cc4-c4cn(C)nc4C(F)(F)F)C3=O)c2c1", "host": "male CD-1 mouse", "medium": "plasma", "route": "intravenous", "dose": "3 mg/kg", "half-life": "0.9 h"}
{"Structure (SMILES)": "Cc1noc(-c2ccc(CSCCC(=O)O)cc2)c1NC(=O)O[C@H](C)c1ccccc1Cl", "host": "mouse", "medium": "plasma", "route": "oral", "dose": "50 mg/kg", "half-life": "0.98 h"}
{"Structure (SMILES)": "CC1(C)CC[C@]2(C(=O)O)CC[C@]3(C)C(=CC[C@@H]4[C@@]5(C)C[C@@H](O)[C@H](OC(=O)/C=C/c6ccc(O)cc6)C(C)(C)[C@@H]5CC[C@]43C)[C@@H]2C1 (relative stereo)", "host": "mouse", "medium": "plasma", "route": "intraperitoneal", "dose": "85 µmol/kg", "setting": "single dose", "half-life": "34.3 h"}
{"Structure (SMILES)": "CCN1CCN(Cc2cc(NC(=O)c3ccc(C)c(-c4ccc5nc(NC(=O)C6CC6)cn5n4)c3)cc(C(F)(F)F)c2)CC1", "host": "Swiss mouse", "medium": "plasma", "route": "intravenous", "dose": "1 mg/kg", "half-life": "3.7 h"}
{"Structure (SMILES)": "Cc1cc(NC(=O)c2cccc3cc(-c4cccc5[nH]nc(N)c45)ccc23)ccc1F", "host": "male CD-1 mouse", "medium": "brain", "route": "oral", "dose": "10 mg/kg", "half-life": "2.06 h"}
{"Structure (SMILES)": "Oc1nc2nonc2cc1Nc1c(F)c(F)c(C(F)(F)F)c(F)c1F", "host": "male C57BL/6 mouse", "medium": "plasma", "route": "oral", "dose": "10 mg/kg", "half-life": "> 15 h"}
{"Structure (SMILES)": "CC(C)c1cnn2c(NCc3ccccc3)cc(NC[C@H]3CCNC[C@@H]3O)nc12", "host": "male CD-1 mouse", "medium": "plasma", "route": "intravenous", "dose": "10 mg/kg", "half-life": "1.9 h"}
{"Structure (SMILES)": "O=C(NCCN1CCCC1)c1cc(-c2ccc(CN3CCOCC3)cc2)nc2ccc(F)cc12", "host": "female NMRI mouse", "medium": "blood", "route": "oral", "dose": "3 mg/kg", "half-life": "19 h"}
{"Structure (SMILES)": "CCNc1nc2c(c(N3CC(=O)Nc4cc(OC)ccc43)n1)CCC2", "host": "female C57BL/6 mouse", "medium": "plasma", "route": "intravenous", "dose": "4 mg/kg", "setting": "single dose", "half-life": "0.51 h"}
{"Structure (SMILES)": "COc1nc(-c2cc(C)c(N[C@@H](C)c3c(F)cc(F)cc3F)nn2)ccc1-n1cnc(C)c1", "host": "male CD-1 mouse", "medium": "plasma", "route": "intravenous", "dose": "1 mg/kg", "setting": "single dose", "half-life": "3.1 h"}
{"Structure (SMILES)": "CCc1ccc(Cc2cc([C@@H]3O[C@H](CO)[C@@H](O)[C@H](O)[C@H]3O)cc3c2CCC3)cc1", "host": "male C57BL/6 mouse", "medium": "plasma", "route": "intravenous", "dose": "1 mg/kg", "half-life": "2.9 h"}
{"Structure (SMILES)": "Cc1ccc(NC(=O)c2ccc(CN3CCN(C)CC3)cc2)cc1Nc1nccc(-c2cncc(-c3oncc3C)c2)n1", "host": "male C57BL/6 mouse", "medium": "plasma", "route": "oral", "dose": "100 mg/kg/day", "half-life": "2.6 h"}
{"Structure (SMILES)": "Cc1ccc2cncc(N3CCc4c(cc(Cn5ccnc5)cc4-c4cn(C)nc4C(F)(F)F)C3=O)c2c1", "host": "male CD-1 mouse", "medium": "plasma", "route": "oral", "dose": "10 mg/kg", "half-life": "1.1 h"}
{"Structure (SMILES)": "CC=Cc1ccc(O)c(OC)c1", "host": "mouse", "medium": "lung", "route": "intranasal", "dose": "100 mg/kg", "half-life": "0.521 h"}
{"Structure (SMILES)": "COc1ccc(C(O)COc2ccc(-c3csc(-c4ccc(OCC(O)c5ccc(OC)c(OC)c5)cc4)n3)cc2)cc1OC (stereo not shown)", "host": "C57BL/6 mouse", "medium": "plasma", "route": "oral", "dose": "75 mg/kg", "half-life": "4.1 h"}
{"Structure (SMILES)": "Cc1nc(-c2cnc(NC(C)C)n(C)c2=O)ccc1Oc1ccnc(-c2cnn(C)c2)c1", "host": "female mouse", "medium": "plasma", "route": "oral", "dose": "7.5 mg/kg", "setting": "single dose", "half-life": "14 h"}
{"Structure (SMILES)": "CNC(=O)c1cc(OC)cc2c(N3CCc4c(cc(Cn5ccnc5)cc4-c4cn(C)nc4C(F)(F)F)C3=O)ccnc12", "host": "male CD-1 mouse", "medium": "plasma", "route": "oral", "dose": "50 mg/kg", "half-life": "1.1 h"}
{"Structure (SMILES)": "NC(=S)NN=Cc1ncccc1N", "host": "female C57BL/6 mouse", "medium": "plasma", "route": "intravenous", "dose": "20 mg/kg", "half-life": "1.08 h"}
{"Structure (SMILES)": "COc1cc(OC)c2nccc(N3CCc4c(cc(Cn5ccnc5)cc4-c4cn(C)nc4C(F)(F)F)C3=O)c2c1", "host": "male CD-1 mouse", "medium": "plasma", "route": "oral", "dose": "50 mg/kg", "half-life": "0.7 h"}
{"Structure (SMILES)": "OC[C@H]1O[C@@H](c2ccc(Cl)c(Cc3ccc(O[C@H]4CCOC4)cc3)c2)[C@H](O)[C@@H](O)[C@@H]1O", "host": "CD-1 mouse", "medium": "plasma", "route": "intravenous", "dose": "5 mg/kg", "half-life": "0.16 h"}
{"Structure (SMILES)": "O=C(Nc1ccc(C(F)(F)F)cc1F)N1CCC(Cc2cccc(Oc3ccc(C(F)(F)F)cn3)c2)CC1", "host": "male Swiss mouse", "medium": "blood", "route": "oral", "dose": "1 mg/kg", "half-life": "6 h"}
{"Structure (SMILES)": "CC(C)Oc1c(NC(=O)c2ccc(NC(=O)[C@H](CC(N)=O)NC(=O)c3ccc(NC(=O)c4ccc(C#N)cc4)cc3)cc2)ccc(C(=O)Nc2ccc(C(=O)O)cc2)c1O", "host": "male CD-1 mouse", "medium": "plasma", "route": "intravenous", "dose": "5 mg/kg", "setting": "single dose", "half-life": "0.98 h"}
{"Structure (SMILES)": "Cc1nc(NC2Cc3cc(F)c(F)cc3C2)c2c(C)noc2n1", "host": "male Swiss mouse", "medium": "plasma", "route": "oral", "dose": "20 mg/kg", "half-life": "0.9 h"}
{"Structure (SMILES)": "Cn1cnc2c(F)c(Nc3ccc(Br)cc3Cl)c(C(=O)NOCCO)cc21", "host": "nude mouse", "medium": "tumour", "route": "oral", "dose": "5 mg/kg", "setting": "single dose, tumour-bearing", "half-life": "2.9 h"}
{"Structure (SMILES)": "CCOc1ccc(Cc2cc([C@@H]3O[C@H](CO)[C@@H](O)[C@H](O)[C@H]3O)ccc2Cl)cc1", "host": "male C57BL/6 mouse", "medium": "plasma", "route": "oral", "dose": "1 mg/kg", "half-life": "3.7 h"}
